Data: article PMC2195561 (The Journal of Experimental Medicine, 1999)
No end group written: not given here.

How the values were obtained:
TAP [1] = biological target: T1, TAP (Homo sapiens, UniProt Q03518+Q03519); assay: Competition of TAP-mediated translocation of iodinated peptide 417; format: biochemical
T1 sequence (Q03518 1-748): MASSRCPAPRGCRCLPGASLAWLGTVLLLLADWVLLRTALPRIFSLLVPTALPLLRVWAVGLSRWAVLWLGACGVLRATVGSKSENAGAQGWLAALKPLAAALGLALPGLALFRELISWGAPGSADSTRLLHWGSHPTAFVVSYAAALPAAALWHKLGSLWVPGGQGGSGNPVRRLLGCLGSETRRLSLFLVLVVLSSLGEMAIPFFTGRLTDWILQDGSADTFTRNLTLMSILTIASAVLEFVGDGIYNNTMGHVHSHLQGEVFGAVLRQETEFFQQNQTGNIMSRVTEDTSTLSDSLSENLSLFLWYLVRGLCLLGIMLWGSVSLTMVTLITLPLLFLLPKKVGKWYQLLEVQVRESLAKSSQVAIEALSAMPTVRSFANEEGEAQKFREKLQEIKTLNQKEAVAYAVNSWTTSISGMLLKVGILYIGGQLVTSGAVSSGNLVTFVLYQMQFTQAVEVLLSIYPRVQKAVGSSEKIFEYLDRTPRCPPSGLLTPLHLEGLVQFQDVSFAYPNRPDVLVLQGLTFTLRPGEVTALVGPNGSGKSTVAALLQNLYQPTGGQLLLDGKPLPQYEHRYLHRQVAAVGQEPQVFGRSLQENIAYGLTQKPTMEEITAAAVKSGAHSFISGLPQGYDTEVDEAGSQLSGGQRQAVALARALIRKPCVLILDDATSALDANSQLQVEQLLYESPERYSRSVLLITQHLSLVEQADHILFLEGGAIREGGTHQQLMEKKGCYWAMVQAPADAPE
T1 sequence (Q03519 1-686): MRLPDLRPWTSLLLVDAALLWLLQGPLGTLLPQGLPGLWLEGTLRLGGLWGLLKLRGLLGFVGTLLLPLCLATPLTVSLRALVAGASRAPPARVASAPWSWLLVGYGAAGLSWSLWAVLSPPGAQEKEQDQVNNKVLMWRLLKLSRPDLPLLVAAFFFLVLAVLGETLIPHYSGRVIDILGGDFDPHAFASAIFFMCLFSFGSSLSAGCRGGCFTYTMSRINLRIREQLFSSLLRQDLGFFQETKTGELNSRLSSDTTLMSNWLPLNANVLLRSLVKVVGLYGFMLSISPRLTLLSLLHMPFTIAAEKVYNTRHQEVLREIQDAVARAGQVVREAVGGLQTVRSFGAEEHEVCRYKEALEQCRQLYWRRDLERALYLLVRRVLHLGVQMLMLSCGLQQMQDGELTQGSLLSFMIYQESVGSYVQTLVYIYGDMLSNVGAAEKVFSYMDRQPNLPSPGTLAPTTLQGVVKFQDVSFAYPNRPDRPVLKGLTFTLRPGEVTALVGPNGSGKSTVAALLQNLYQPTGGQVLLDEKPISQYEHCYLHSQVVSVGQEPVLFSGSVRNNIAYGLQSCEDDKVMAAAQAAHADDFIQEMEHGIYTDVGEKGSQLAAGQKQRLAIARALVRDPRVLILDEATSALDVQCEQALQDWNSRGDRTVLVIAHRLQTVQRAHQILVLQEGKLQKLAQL
Outline: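 Iodinated index peptide (125I via chloramine-T) premixed with unlabelled competitor peptide, then added to streptolysin O–permeabilized human LCL721 cells for TAP-mediated transport into the ER. Translocated index peptide is given as a fraction of that recovered without competitor.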

TAP [2] = biological target: T1, TAP; assay: Direct TAP-mediated translocation of radiolabeled peptides, human TAP; format: biochemical; details: streptolysin O–permeabilized LCL721 cells; Con A–Sepharose recovery; Fig. 1 B
Outline: (§1)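 Test peptides carrying an N-linked glycosylation sequon are radioiodinated (Na-125I, chloramine-T) and added to streptolysin O–permeabilized LCL721 cells. Peptide reaching the ER acquires an N-glycan and is recovered on Con A–Sepharose, given as a fraction of total input. Controls are samples run without ATP and TAP-deficient T2 cells.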

TAP [3] = assay: Direct TAP-mediated translocation of radiolabeled peptides, murine TAP; format: biochemical; details: data not shown
Con A = assay: Con A–Sepharose recovery in the absence of ATP; format: binding; details: no N-linked glycan, Fig. 1 B
Outline: as §1

Row | Substance | IC50 (TAP [1]) [µM] | translocation by human TAP (TAP [2]) | translocation by murine TAP (TAP [3]) | recovery by Con A–Sepharose in the absence of ATP (Con A)
1 | FASGNYSAL [wt-S] | 12 |  |  | 
2 | TVNKTESAY [417-S] |  | very efficiently translocated | very efficiently translocated | 
3 | TVNKTES [O-β-GlcNAc]AY [417-G] |  | also translocated by TAP |  | not itself a ligand for Con A
4 | TVNKTERAY [compound 417, reference compound] |  | very efficiently translocated | very efficiently translocated | 
